# Assay results collected from several papers.
# Lines come from different studies, so protocols differ.
# Target: Mitogen-activated protein kinase kinase kinase 5 (MAP3K5, Homo sapiens, UniProt Q99683)
# Residues used in one study (Q99683 1-1374): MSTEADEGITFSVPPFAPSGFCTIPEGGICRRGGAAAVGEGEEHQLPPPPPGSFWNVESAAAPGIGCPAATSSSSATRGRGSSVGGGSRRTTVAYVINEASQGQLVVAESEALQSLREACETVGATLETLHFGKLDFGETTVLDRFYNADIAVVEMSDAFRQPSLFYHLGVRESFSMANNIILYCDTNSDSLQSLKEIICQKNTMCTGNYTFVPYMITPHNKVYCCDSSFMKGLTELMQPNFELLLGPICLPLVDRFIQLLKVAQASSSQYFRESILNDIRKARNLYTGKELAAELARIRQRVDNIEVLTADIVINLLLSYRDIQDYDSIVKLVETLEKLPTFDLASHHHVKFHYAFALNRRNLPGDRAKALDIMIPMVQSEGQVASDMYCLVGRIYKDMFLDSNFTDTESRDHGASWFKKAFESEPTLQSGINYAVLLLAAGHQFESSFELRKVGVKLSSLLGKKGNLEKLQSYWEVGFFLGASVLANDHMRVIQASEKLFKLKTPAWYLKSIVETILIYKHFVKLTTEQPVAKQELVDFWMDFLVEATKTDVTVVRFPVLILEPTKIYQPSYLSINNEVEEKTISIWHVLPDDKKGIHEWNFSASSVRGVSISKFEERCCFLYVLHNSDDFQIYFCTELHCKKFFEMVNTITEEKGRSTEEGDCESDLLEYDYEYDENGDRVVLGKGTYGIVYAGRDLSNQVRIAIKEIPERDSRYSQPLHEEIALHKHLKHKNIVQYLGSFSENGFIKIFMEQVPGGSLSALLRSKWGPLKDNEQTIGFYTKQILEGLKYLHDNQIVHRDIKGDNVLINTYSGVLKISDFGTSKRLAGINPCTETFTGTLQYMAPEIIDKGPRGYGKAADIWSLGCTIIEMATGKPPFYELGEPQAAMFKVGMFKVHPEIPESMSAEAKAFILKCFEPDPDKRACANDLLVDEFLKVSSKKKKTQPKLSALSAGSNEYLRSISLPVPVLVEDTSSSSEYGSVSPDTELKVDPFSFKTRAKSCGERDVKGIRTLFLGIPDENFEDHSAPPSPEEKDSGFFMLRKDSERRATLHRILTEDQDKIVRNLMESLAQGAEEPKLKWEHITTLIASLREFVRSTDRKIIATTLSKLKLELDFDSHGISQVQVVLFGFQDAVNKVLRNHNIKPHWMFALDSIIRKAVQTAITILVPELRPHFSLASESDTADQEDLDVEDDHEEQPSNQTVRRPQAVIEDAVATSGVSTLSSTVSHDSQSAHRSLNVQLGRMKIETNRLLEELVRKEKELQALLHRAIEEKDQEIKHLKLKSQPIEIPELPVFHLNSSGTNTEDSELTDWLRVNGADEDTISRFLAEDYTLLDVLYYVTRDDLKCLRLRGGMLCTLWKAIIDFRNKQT
SMILES,test,system,conditions,measurement,result
COc1cc(Nc2cnc(C#N)c(O[C@H](C)CN(C)C)n2)ncc1-c1cnn(C)c1,"enzyme activity, inhibitor, radiometric",,10 µM,remaining activity,67%
COc1ccc2c(c1)O[C@H](c1ccc(OC)c(OC)c1)C[C@@H]2NC(=O)C1(c2ccc3c(c2)OC(F)(F)O3)CC1,"cell-free assay, competition with immobilised ligand",,1 µM,remaining binding,100%
Oc1cccc(-c2nc(N3CCOCC3)c3oc4ncccc4c3n2)c1,"enzyme activity, inhibitor",,10 µM,remaining activity,101%
CCCCN(CCCC)C(=O)CN1C[C@H](c2cc(OC)c3c(c2)OCO3)[C@@H](C(=O)O)[C@@H]1CC(C)(C)CCC,"cell-free assay, competition with immobilised ligand",,1 µM,remaining binding,100%
Cc1ccc(Nc2nccc(N(C)c3ccc4c(C)n(C)nc4c3)n2)cc1S(N)(=O)=O,"enzyme activity, inhibitor",,10 µM,inhibition,5%
CCCOc1ccc(OC)c(F)c1C(=O)c1ccc(C(=O)N[C@@H]2CNC[C@H]2NC(=O)c2ccc3[nH]ncc3c2)cc1,"enzyme activity, inhibitor",,10 µM,remaining activity,83%
CC(C)CC(=O)N1CCc2nc(-c3ccc(Br)cc3)nc(N(C)Cc3ccccc3)c2C1,"cell-free assay, competition with immobilised ligand",,0.1 µM,remaining binding,91%
COc1cc(Cl)c(C(=O)N[C@@H](CN[C@H]2CC[C@@H](N)CC2)Cc2ccc(C#N)cc2)cc1-c1ccc(CN[C@H](C)c2ccc(C)cc2)o1,"enzyme activity, inhibitor",,1 µM,remaining activity,94%
CCN1CCN(Cc2ccc(NC(=O)c3ccc(C)c(/C=C/c4cnc5[nH]ccc5c4OC)c3)cc2C(F)(F)F)CC1,"target engagement in cells, inhibitor, chemoproteomics",A-375,0.5 µM,inhibition,-26.3%
O=C(Nc1cnn(-c2csc(C(=O)NC3COC3)c2)c1)Nc1c(F)cccc1Cl,"enzyme activity, inhibitor",,5 µM,remaining activity,91.1%
O=C1Nc2ccc(Cl)cc2C1=Cc1cc(Cl)c(O)c(Cl)c1,cell-free assay,,0.5 µM,remaining signal,106%
CNC(=O)c1cc(Oc2ccc(NC(=O)Nc3ccc(Cl)c(C(F)(F)F)c3)cc2)ccn1,"enzyme activity, inhibitor",,10 µM,inhibition,9%
CCN1CCC2(CC1)NC(=O)c1c(c3ccc(Cl)c(Cl)c3n1C)C2C#N (racemic),"thermal stability, DSF",,10 µM,ΔTm,0.1 °C
CC1=C(C#N)[C@@H](c2ccc3[nH]nc(C)c3c2)C(C#N)=C(c2ccc(Cl)cc2)N1,"cell-free assay, competition with immobilised ligand",,1 µM,remaining binding,100%
C[S+]([O-])c1ccc(-c2nc(-c3ccncc3)c(-c3ccc(F)cc3)[nH]2)cc1 (stereo not drawn),cell-free assay,,0.5 µM,remaining signal,107%
Nc1ncnc2occ(-c3ccc(NC(=O)Nc4cc(C(F)(F)F)ccc4F)cc3)c12,"cell-free assay, inhibitor",,20 µM,remaining signal,7.8%
CCN1CCN(Cc2ccc(NC(=O)c3ccc(C)c(Oc4ccnc5[nH]ccc45)c3)cc2C(F)(F)F)CC1,"target engagement in cells, inhibitor, chemoproteomics",A-375,5 µM,inhibition,-27.1%
FC(F)c1nc2ccccc2n1-c1nc(N2CCOCC2)nc(N2CCOCC2)n1,"enzyme activity, inhibitor",,10 µM,remaining activity,90%
CCCS(=O)(=O)Nc1ccc(F)c(C(=O)c2c[nH]c3ncc(-c4ccc(Cl)cc4)cc23)c1F,"enzyme activity, inhibitor",,1 µM,inhibition,< 10%
NS(=O)(=O)c1cc(NC(=O)Cc2ccccc2)ccc1Oc1cccc(Cl)c1,"cell-free assay, competition with immobilised ligand",,1 µM,remaining binding,100%
CCN(CC)c1ccc(C2=NNC(=O)CC2C)cc1[N+](=O)[O-] (stereo not drawn),"enzyme activity, inhibitor",,10 µM,remaining activity,101%
Cc1ccc(C(=O)Nc2ccc(CN3CCN(C)CC3)c(C(F)(F)F)c2)cc1C#Cc1cnc2cccnn12,"enzyme activity, inhibitor",,23.5 nM,remaining activity,100%
Cc1ccc(NC(=O)c2ccc(C)c(C(F)(F)F)c2)cc1C#Cc1nn(C2CCC(O)CC2)c2ncnc(N)c12 (stereo not drawn),cell-free assay,,10 µM,remaining signal,127%
CC(C)(C)c1nc2c(s1)c1nc(N)ncc1c1ccc(NS(=O)(=O)c3c(F)cccc3F)c(F)c12,"enzyme activity, inhibitor, radiometric",,1 µM,remaining activity,104%
CN(C)c1ncnc(-c2ccc3nc(Nc4cc(CN5CCN(C(=O)CC(F)(F)F)CC5)ccn4)[nH]c3c2)c1Cl,"cell-free assay, competition with immobilised ligand",,1 µM,remaining binding,100%
FC(F)(F)Oc1cccc(-c2cnc3ccc(-c4ccncc4)nn23)c1,"enzyme activity, inhibitor, radiometric",,5 µM,activity vs control,104%
Cn1c2c(c3ccc(Cl)c(Cl)c31)C(C#N)C1(CCOCC1)NC2=O (stereo not drawn),"thermal stability, DSF",,10 µM,ΔTm,0.4 °C
CS(=O)(=O)N1CCCC(NC(=O)[C@H](CCC2CCCCC2)NC(=O)c2ccc(CNc3ncnc4c3nnn4-c3ccccc3)cc2)C1 (stereo partly drawn),"cell-free assay, competition with immobilised ligand",,0.1 µM,remaining binding,100%
Cn1c2c(c3ccc(Cl)c(Cl)c31)C(C#N)C1(CCN(C(=O)OC(C)(C)C)CC1)NC2=O (racemic),"thermal stability, DSF",,10 µM,ΔTm,0 °C
CCN(CC)CCNC(=O)c1c(C)[nH]c(/C=C2\C(=O)Nc3ccc(F)cc32)c1C,"enzyme activity, inhibitor",,10 µM,inhibition,38%
Cn1c2c(Cl)c(Cl)ccc2c2cc(N)[nH]c(=O)c21,"thermal stability, DSF",,10 µM,ΔTm,1.5 °C
Cn1nc(C(=O)NCc2ccc(C(=O)O)cc2)cc1-c1ccc2[nH]ccc2c1,"cell-free assay, competition with immobilised ligand",,0.1 µM,remaining binding,86%
Cn1c2c(c3ccc(Cl)c(Cl)c31)C(C#N)C1(CCNCC1)NC2=O (racemic),"thermal stability, DSF",,10 µM,ΔTm,0.1 °C
Cc1cnc(NC2CCOCC2)nc1-n1cnc(C(=O)NC(CN)c2cc(F)cc(Cl)c2)c1 (stereo not drawn),"enzyme activity, inhibitor, radiometric",,1 µM,remaining activity,105%
CNCc1ccc(-c2cc(-c3nc(-c4ccc(S(=O)(=O)C(C)C)cc4)cnc3N)on2)cc1,"enzyme activity, inhibitor",,2 µM,inhibition,0%
COc1cccc2c(NCc3ccccc3)nc(-n3c(N)nc4ccccc43)nc12,"target engagement in cells, inhibitor, chemoproteomics",,20 mM,inhibition,-7.6%
